Screening results deposited in PubChem BioAssay by several laboratories.
ERa coact pot = enhancers of ERα–SRC-1 coactivator binding, primary screen, biochemical, TR-FRET, ERα LBD, low estradiol. TR-FRET ERalpha-LBD/SRC-Cy5 coactivator binding, 2 h; 100 = basal binding, no effect. coactivator binding (% of control), % at 25.6 µM. actives 1.3% (n = 86,000). AID 639, 2007; in the data active means activity above about 200%;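 further: binding measured in presence of low estradiol as agonist stimulus; 0% = peptide alone without receptor and 100% = receptor with peptide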
ERb SRC1 inh = inhibitors of ERβ-SRC1 coactivator interaction, primary screen, biochemical, TR-FRET, ERβ LBD, SRC-1 peptide. TR-FRET ER-beta LBD / SRC1-Cy5 peptide binding; receptor agonist-loaded with 1 µM estradiol. AID 633, 2007. actives 1.3% (n = 86,000). inhibition, % at 25.6 µM. Estrogen receptor beta (Homo sapiens), Q92731;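 active means compounds whose percent inhibition of the receptor-coactivator binding signal exceeds about 50% in the single-dose screen, limit read from the data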;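 further: 0% = receptor plus peptide wells without compound and 100% = peptide-only wells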
sEH inh = soluble epoxide hydrolase inhibitors, primary screen, biochemical, human sEH | inhibition, % at 2 µM | actives 0.34% (n = 91,000) | recombinant human sEH enzymatic activity assay | AID 707, 2007; in the data active means inhibition above about 80%
ERa SRC1 inh = ERα–SRC-1 coactivator interaction inhibitors, primary screen, biochemical, TR-FRET, ERα LBD, estradiol-bound; TR-FRET ER-alpha LBD / SRC-1 peptide; Estrogen receptor (Homo sapiens), P03372; actives 1.7% (n = 86,000); inhibition, % at 25.6 µM; in the data active means inhibition above about 50%;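 further: 0% = receptor plus peptide control and 100% = peptide only without receptor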
HIV Rev-RRE inh = HIV-1 Rev-RRE binding inhibitors, primary screen, biochemical, FRET, protein-RNA interaction; Rev peptide-RRE RNA binding; inhibition, % at 8 µM; actives 0.79% (n = 97,000); AID 704, 2007;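 active means inhibition above the screen-wide mean plus 3 SD, cut at about 35% in these data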;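 further: 0% = median DMSO wells and 100% = median Neomycin B control wells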
Target sequence (P05866 whole entry, looked up): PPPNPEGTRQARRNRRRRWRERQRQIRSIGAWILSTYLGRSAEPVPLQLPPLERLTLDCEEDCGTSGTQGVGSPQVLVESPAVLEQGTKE
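Test system: Cy5-tagged RRE RNA duplex with fluorescein-tagged Rev peptide; Probe or stimulus: labelled Rev peptide; Schedule: 5 min preincubation and 15 min binding, 25 °C; Signal: FRET fluorescence readout; Evaluation: % inhibition from 671/540 nm acceptor-to-donor ratio, scaled between controls; Control set: DMSO and neomycin B.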
sEH activator = soluble epoxide hydrolase activators, primary screen, biochemical, human sEH. purified human sEH enzymatic activity, activator screen. actives 0.04% (n = 91,000). activation, % at 2 µM; in the data active means activation above about 37%
Active calls of the source: *; · = no result shown; [ ] = remark or other dose. This is a sample that favours compounds with a hit; in the whole collection about 3.5% have one here.

SMILES	ERa coact pot	ERb SRC1 inh	sEH inh	ERa SRC1 inh	HIV Rev-RRE inh	sEH activator
Cc1ccccc1C(=O)c1c[nH]c(C(=O)NCc2cccs2)c1	·	·	14	·	4	-14
COc1ccccc1-c1nnc(NC(=O)C(C)SC2=NCCS2)s1 (configuration not stated)	157	1	10	3	3	-6
Cc1nnc(SCC(=O)NCc2ccco2)n1-c1ccc(F)cc1	106	-6	8	-1	2	-3
Cc1ccc(-c2nc3ncccc3o2)cc1NC(=O)Cc1ccc(Cl)cc1	132	37	5	52*[fluorescence artefact?]	5	-5
O=C(c1ccc(NC2=NC3CS(=O)(=O)CC3S2)cc1)N1CCN(Cc2ccccc2)CC1 (configuration not stated)	103	-5	-10	93*[fluorescence artefact?]	6	8
COc1ccc(OC)c(NC(=O)C2CCCN(S(=O)(=O)c3c(C)noc3C)C2)c1 (configuration not stated)	49	34	5	35	10	-2
CCCCOCC1CN(c2ccccc2)C(=O)CS1 (configuration not stated)	103	25	6	22	-4	-7
Cc1ccc(N2CCN(c3cc(C)nc4c5c(C)cc(C)nc5nn34)CC2)cc1	139	15	·	4	·	·
Cc1cc(C)c2cc3c(ccn3C3OC[C@H](O)[C@H](O)[C@H]3O)cc2n1 (some centres not stated)	83	52*[fluorescence artefact?]	-4	18	36	6
Cc1ccc(C(C)C)c(OCC(O)CN2CCOCC2)c1 (configuration not stated)	87	-3	-12	-15	1	9
Cc1c(Br)cc(C(=O)NCc2ccco2)c(C)c1C	99	24	·	51*	·	·
O=C(O)CCC(=O)OC1CC2CCC1C2 (configuration not stated)	126	-7	-14	-5	9	16
Oc1ccc2ccccc2c1C=NCc1cn2ccsc2n1	92	15	-4	9	7	4
COC(=O)c1ccc(CSc2nc3c(cnn3-c3ccc(Cl)cc3)c(=O)[nH]2)o1	343*[fluorescence artefact?]	-12	0	-37	-1	0
Cc1cc(C)n2nc(SCc3cc(=O)oc4cc(O)ccc34)nc2n1	99	62*[fluorescence artefact?]	3	58*	-2	-4
CCN(CCNC(=O)C1CCN(Cc2nc(-c3ccc(Cl)cc3)oc2C)CC1)c1ccccc1	114	2	84*	0	-5	-83
Cc1ccc(-n2nnnc2SCC(=O)NCCC2=CCCCC2)c(C)c1	94	7	82*	3	5	-82
Cc1ccc(C(=O)NNC(=S)NC(=O)c2ccc(Cl)cc2Cl)cc1	·	·	4	·	3	-2
O=C1c2cccc3c([N+](=O)[O-])ccc(c23)C(=O)N1c1ccc(Cl)cn1	·	·	11	·	69*	-9
O=C(O)c1ccc2c(c1)C(=O)N(c1ccc(Cl)cn1)C2=O	92	-6	-2	0	1	2
O=C(CSc1nnc2scc(-c3ccccc3)n12)NCC1CCCO1 (configuration not stated)	107	2	2	22	3	1
Oc1c(Cl)cc(Cl)cc1C=Nc1ccc2c(c1)OCCO2	89	7	-6	18	46*	4
CCOC(=O)c1ccc(NC(=O)CN2C(=O)CSC2=O)cc1	98	-8	8	1	11	-8
COc1ccc(CN2CC(C(=O)NCCCOC(C)C)CC2=O)cc1 (configuration not stated)	101	-2	8	-4	-8	-5
O=C(O)c1ccccc1C1=Nc2ccc(O)cc2Oc2cc(O)ccc21	46	62*[fluorescence artefact?]	3	35	78*	-3
SMILES	ERa coact pot	ERb SRC1 inh	sEH inh	ERa SRC1 inh	HIV Rev-RRE inh	sEH activator
CS/C(=N\S(=O)(=O)c1ccc(Cl)cc1)c1ccccc1	·	·	-5	·	4	5
CCN(CC)CCOC(=O)C1c2ccccc2Oc2ccccc21	105	74*[fluorescence artefact?]	-10	-12	5	10
Cc1cc(C)c2c(=O)[nH]c(SCC(=O)c3ccc(C(C)C)cc3)nc2n1	558*[fluorescence artefact?]	12	6	12	13	-6
COC(=O)c1sc2ncn(-n3c(C)ccc3C)c(=O)c2c1C	106	-16	0	-6	2	-3
Cc1cc(SCC(=O)N2CCCC2)nc2ccccc12	97	-20	2	5	2	-2
O=C1CC(c2ccc(Cl)cc2)n2nc(N3C(=O)c4ccccc4C3=O)nc2N1 (configuration not stated)	106	9	6	3	2	-6
COc1ccc2nc(NC(=O)C3CCCN(S(=O)(=O)c4c(C)noc4C)C3)sc2c1 (configuration not stated)	129	83*[fluorescence artefact?]	·	-1	·	·
O=C(Nc1ccc(Br)c2cccnc12)c1ccc(Cn2cc(Cl)cn2)o1	90	2	·	-4	·	·
COc1ccccc1NS(=O)(=O)c1cccc(C(=O)NN)c1	111	-4	94*	4	8	-94
CC(Sc1nc2ccccc2s1)C(=O)Nc1nnc(C(C)C)s1 (configuration not stated)	88	0	-39	10	12	37*
CCN(C(=O)c1ccc(NC(C)=O)cc1)c1ccccc1C	105	-8	1	1	5	1
CCc1cc2c(SCC(=O)c3cccs3)ncnc2s1	168	0	8	-40	11	-10
Cc1nn(-c2ccccc2)c(Cl)c1/C=C(\CC(=O)O)c1nc2ccccc2s1	·	·	-12	·	7	11
O=C(CSc1nc2ccccc2c(=O)n1NC(=O)Cc1ccccc1)NCCc1ccccc1	126	2	-9	17	1	10
Cc1ccc2[nH]c3c(N4CCc5ccccc5C4)ncnc3c2c1	102	-9	·	-1	-1	·
NC(=O)c1ccc([N+](=O)[O-])cc1SCc1ccccc1	54	53*[fluorescence artefact?]	-8	39	2	12
Cn1c(SCC(=O)Nc2nc3c(s2)CCCC3)nnc1-c1ccccc1	119	-4	-11	3	7	11
O=C(Nc1ccc2c(c1)OCCO2)NC1CCCCC1	114	1	89*	-3	0	-89
Cc1c(NC(=O)/C=C/c2cccs2)c(=O)n(-c2ccccc2)n1C	·	·	6	·	1	-8
Cc1ccc2cc(C#N)c(SCC(=O)NCc3ccco3)nc2c1	237*	35	1	55*[fluorescence artefact?]	14	-2
NC(=O)c1ccc(NC(=O)CSC2=Nc3ccccc3C3CC=NN23)cc1 (configuration not stated)	·	·	-4	·	5	6
